Test results from ChEMBL document CHEMBL3351861, “New synthetic sulfone derivatives inhibit growth, adhesion and the leucine arylamidase APE2 gene expression of Candida albicans in vitro” (2015).

How the values were obtained:
Candida albicans [1] = assay: Reduction in APE2 gene expression in compound pre-treated Candida albicans SC5314 grown on human Caco2 cells monolayer at 16 ug/ml pre-treated for 2 hrs measured after 18 hrs by RT-PCR method; type: functional, Caco-2
Outline: (§1)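 Caco-2 was seeded at 1.2×10^5 cells/ml in EMEM (10% FCS, 1 mM pyruvate, no antibiotics) for 18 h at 37°C, 5% CO2. Yeast (10^4 cfu/ml) was pre-incubated 2 h in RPMI with 16 µg/ml sulfone, washed, resuspended in RPMI and inoculated onto the monolayer at 37°C. APE2 mRNA was measured by SYBR qPCR against ACT1 (2^-ΔΔCt, 90028 calibrator), in triplicate.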

Candida albicans [2] = assay: Reduction in APE2 gene expression in compound pre-treated Candida albicans 90028 grown on human Caco2 cells monolayer at 16 ug/ml pre-treated for 2 hrs measured after 6 hrs by RT-PCR method; type: functional, Caco-2
Outline: (§2)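 Blastoconidia are pre-incubated 2 h with 16 µg/ml sulfone in RPMI. They are then washed, resuspended in RPMI and placed on Caco-2 monolayers at 37°C, with RNA taken at 6 or 18 h. Real-time RT-PCR uses SYBR Green with 250 nM primers and 60 ng cDNA: 95°C 15 min, then 45 cycles of 94°C 15 s and 60°C 1 min, plus a melt curve. APE2 is normalized to ACT1 by 2^-ΔΔCt with 90028 as calibrator; three experiments.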

Candida albicans [3] = assay: Reduction in APE2 gene expression in compound pre-treated Candida albicans CAI4 expressing delta-cph1 gene grown on human Caco2 cells monolayer at 16 ug/ml pre-treated for 2 hrs measured after 6 hrs by RT-PCR method; type: functional, Caco-2; outline: as §2
Candida albicans [4] = assay: Reduction in APE2 gene expression in compound pre-treated Candida albicans CAI4 expressing delta-cph1 gene grown on human Caco2 cells monolayer at 16 ug/ml pre-treated for 2 hrs measured after 18 hrs by RT-PCR method; type: functional, Caco-2; outline: as §2
Candida albicans [5] = assay: Reduction in APE2 gene expression in compound pre-treated Candida albicans CAI4 expressing delta-cph1 (CPH1) gene grown on human Caco2 cells monolayer at 16 ug/ml pre-treated for 2 hrs measured after 18 hrs by RT-PCR method; type: functional, Caco-2; outline: as §2
Candida albicans [6] = assay: Reduction in APE2 gene expression in compound pre-treated Candida albicans CAI4 expressing delta-efg1 gene grown on human Caco2 cells monolayer at 16 ug/ml pre-treated for 2 hrs measured after 6 hrs by RT-PCR method; type: functional, Caco-2; outline: as §1
Candida albicans [7] = assay: Reduction in APE2 gene expression in compound pre-treated Candida albicans CAI4 expressing delta-efg1 gene grown on human Caco2 cells monolayer at 16 ug/ml pre-treated for 2 hrs measured after 18 hrs by RT-PCR method; type: functional, Caco-2; outline: as §1
Candida albicans [8] = assay: Reduction in APE2 gene expression in compound pre-treated Candida albicans CAI4 expressing delta-cph1/delta-efg1 gene grown on human Caco2 cells monolayer at 16 ug/ml pre-treated for 2 hrs measured after 6 hrs by RT-PCR method; type: functional, Caco-2; outline: as §2
Candida albicans [9] = assay: Increase in APE2 gene expression in compound pre-treated Candida albicans CAI4 expressing delta-cph1/delta-efg1 gene grown on human Caco2 cells monolayer at 16 ug/ml pre-treated for 2 hrs measured after 18 hrs by RT-PCR method; type: functional, Caco-2; outline: as §2
Candida albicans [10] = assay: Reduction in APE2 gene expression in compound pre-treated Candida albicans CAI4 expressing delta-efg1 (EFG1) gene grown on human Caco2 cells monolayer at 16 ug/ml pre-treated for 2 hrs measured after 6 hrs by RT-PCR method; type: functional, Caco-2; outline: as §1
Candida albicans [11] = assay: Reduction in APE2 gene expression in compound pre-treated Candida albicans CAI4 expressing delta-efg1 (EFG1) gene grown on human Caco2 cells monolayer at 16 ug/ml pre-treated for 2 hrs measured after 18 hrs by RT-PCR method; type: functional, Caco-2; outline: as §1
Candida albicans [12] = assay: Reduction in APE2 gene expression in compound pre-treated Candida albicans CAI4 expressing delta-cph1/delta-efg1 (EFG1) gene grown on human Caco2 cells monolayer at 16 ug/ml pre-treated for 2 hrs measured after 6 hrs by RT-PCR method; type: functional, Caco-2; outline: as §2
Candida albicans [13] = assay: Reduction in APE2 gene expression in compound pre-treated Candida albicans CAI4 expressing delta-cph1/delta-efg1 (EFG1) gene grown on human Caco2 cells monolayer at 16 ug/ml pre-treated for 2 hrs measured after 18 hrs by RT-PCR method; type: functional, Caco-2; outline: as §2
Candida albicans [14] = assay: Inhibition of cell adhesion of compound pre-treated Candida albicans CAI4 expressing delta-efg1 (EFG1) gene to human Caco2 cells assessed as cell adhesion level at 2 ug/ml pre-incubated for 18 hrs by colony counting method (reference value: 2.6 +/- 2.33%); type: functional, Caco-2; set-up: scale not given: the % may be the effect or the level left
Candida albicans [15] = assay: Reduction in APE2 gene expression in compound pre-treated Candida albicans SC5314 grown under YEPD medium at 16 ug/ml pre-treated for 2 hrs measured after 18 hrs by RT-PCR method; type: functional
Outline: (§3)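 YEPD-grown yeast (18 h, 30°C) washed and held at 10^4 cfu/ml in YEPD with 16 µg/ml sulfone for 2 h. Cells were then washed and regrown 18 h at 30°C in YEPD. Total RNA was reverse-transcribed and SYBR Green qPCR run (250 nM primers, 60 ng cDNA, 45 cycles). APE2 was normalized to ACT1 by 2^-ΔΔCt with strain 90028 as calibrator. Done in triplicate on three occasions.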

Candida albicans [16] = assay: Reduction in APE2 gene expression in compound pre-treated Candida albicans 90028 grown under YEPD medium at 16 ug/ml pre-treated for 2 hrs measured after 18 hrs by RT-PCR method; type: functional
Outline: (§4)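 Blastoconidia from YEPD (10^4 cfu/ml) are washed and exposed 2 h to 16 µg/ml sulfone in YEPD. They are then washed and regrown 18 h at 30°C in YEPD before RNA extraction. Real-time RT-PCR uses SYBR Green with 250 nM primers and 60 ng cDNA: 95°C 15 min, then 45 cycles of 94°C 15 s and 60°C 1 min, plus a dissociation curve. APE2 is normalized to ACT1 by 2^-ΔΔCt with strain 90028 as calibrator; three experiments.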

Candida albicans [17] = assay: Reduction in APE2 gene expression in compound pre-treated Candida albicans CAI4 expressing delta-cph1 gene grown under YEPD medium at 16 ug/ml pre-treated for 2 hrs measured after 18 hrs by RT-PCR method; type: functional; outline: as §4
Candida albicans [18] = assay: Reduction in APE2 gene expression in compound pre-treated Candida albicans CAI4 expressing delta-cph1 (CPH1) gene grown under YEPD medium at 16 ug/ml pre-treated for 2 hrs measured after 18 hrs by RT-PCR method; type: functional; outline: as §4
Candida albicans [19] = assay: Reduction in APE2 gene expression in compound pre-treated Candida albicans CAI4 expressing delta-efg1 gene grown under YEPD medium at 16 ug/ml pre-treated for 2 hrs measured after 18 hrs by RT-PCR method; type: functional; outline: as §3
Candida albicans [20] = assay: Reduction in APE2 gene expression in compound pre-treated Candida albicans CAI4 expressing delta-efg1 (EFG1) gene grown under YEPD medium at 16 ug/ml pre-treated for 2 hrs measured after 18 hrs by RT-PCR method; type: functional; outline: as §3
Candida albicans [21] = assay: Reduction in APE2 gene expression in compound pre-treated Candida albicans SC5314 grown on human Caco2 cells monolayer at 16 ug/ml pre-treated for 2 hrs measured after 6 hrs by RT-PCR method; type: functional, Caco-2; outline: as §1

## NNc1ccc(S(=O)(=O)C(Cl)(Br)Br)cc1[N+](=O)[O-]
Candida albicans [1]
  ΔCt: 3.83
Candida albicans [2]
  ΔCt: 7.44
Candida albicans [3]
  fold change (FC): 10.83
Candida albicans [4]
  fold change (FC): 4.05
Candida albicans [5]
  fold change (FC): 9.29
Candida albicans [6]
  fold change (FC): 10.27
Candida albicans [7]
  fold change (FC): 9.07
Candida albicans [8]
  fold change (FC): 10.26
Candida albicans [9]
  fold change (FC): 1.38
Candida albicans [10]
  fold change (FC): 10.7
Candida albicans [11]
  fold change (FC): 8.72
Candida albicans [12]
  fold change (FC): 9.42
Candida albicans [13]
  fold change (FC): 3.55
Candida albicans [14]
  Activity: 0.51%
Candida albicans [15]
  ΔCt: 2.84
Candida albicans [16]
  ΔCt: 2.82
Candida albicans [17]
  ΔCt: 0.11
Candida albicans [18]
  ΔCt: 4.71
Candida albicans [19]
  ΔCt: 3.69
Candida albicans [20]
  ΔCt: 3.44
Candida albicans [21]
  ΔCt: 6.39
